Most compounds without a hit are left out; they make up all but 2.1% or so of the library.
ASAP1 inh = blocks human ASAP1-stimulated Arf1 GTP hydrolysis. AID 624377. GDP FP detection. inhibition, % at 16.5 µM. 0.19% of 360,000 active; in the data active = inhibition above about 25%
ARFGAP1 inh = rat ARFGAP1 inhibition. Q62848. 0.26% of 360,000 active. AID 651572. Arfgap1-stimulated ARF1 GTP hydrolysis, GDP FP detection. inhibition, % at 16.5 µM;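 active = inhibition above a per-plate limit, mean inhibition of low control wells plus 3 SD, cut at about 25% in these data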
Target sequence (Q62848 1-136 limits assumed): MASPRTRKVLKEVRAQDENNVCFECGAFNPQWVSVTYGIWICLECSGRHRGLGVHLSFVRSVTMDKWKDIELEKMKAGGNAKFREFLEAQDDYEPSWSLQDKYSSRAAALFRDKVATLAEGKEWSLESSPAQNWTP
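Assay system: Rat Arfgap1 GAP domain (His6, aa 1-136), purified enzyme | Buffer or medium: HEPES 25 mM pH 7.5, NaCl 150 mM, MgCl2, DTT | Schedule: GTP hydrolysis reaction 2 h at 25 °C | Signal: FP of antibody-bound GDP Alexa 633 tracer, ex 620/em 688 nm | Measure: Percent inhibition of Arfgap1-stimulated GTP hydrolysis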
APOBEC3A inh = blocks human APOBEC3A ssDNA deamination | P31941 | recombinant A3A, FAM/TAMRA ssDNA deamination fluorescence | inhibition, % at 20 µM | 0.41% of 330,000 active;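 active = at least 40% inhibition at 20 µM here, with at most 30% in a related deaminase screen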
Target sequence (P31941 whole entry, looked up): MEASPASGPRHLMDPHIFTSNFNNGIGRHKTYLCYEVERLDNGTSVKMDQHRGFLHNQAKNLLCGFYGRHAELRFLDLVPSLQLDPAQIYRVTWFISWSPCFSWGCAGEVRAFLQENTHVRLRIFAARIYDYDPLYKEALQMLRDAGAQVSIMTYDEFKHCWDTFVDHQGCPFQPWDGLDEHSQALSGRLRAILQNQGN
A3G deaminase = blocks human APOBEC3G single-stranded DNA deamination; 0.28% of 330,000 active; recombinant A3G, ssDNA deamination FAM/TAMRA fluorescence; inhibition, % at 20 µM; Q9HC16;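 active = inhibition of at least 40% at 20 µM, with no more than 30% in the related APOBEC3A deaminase screen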
Statin myotox sup = protects C2C12 myotubes from simvastatin toxicity | ATP luminescence, 48 h; scaled: DMSO 0, geranylgeraniol control 100 | rescue of ATP level, % at 7.49 µM | 0.78% of 330,000 active | AID 602340;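 active = mean ATP rescue above about 67%, or every replicate alone reaching that limit, limit read from the data, passing the limit was not always enough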;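 note: myotubes were challenged with 10 µM simvastatin during compound exposure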
Mot1-301 SUMO = inhibitors of SUMOylation pathway: yeast Mot1-301 growth rescue | S. cerevisiae Mot1-301 growth rescue, ATP luminescence, 38.5C; percent above DMSO median, 100 means doubled | growth rescue, % at 18.8 µM | 1% of 320,000 active | AID 2716;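 active = every valid replicate shows activation above 250% relative to neutral control wells; inactive = the rest, any valid replicate at or below 250%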
Yeast Mot1 SUMO = inhibits SUMO pathway, affecting Mot1-301 yeast growth; shares compounds with Mot1-301 SUMO; S. cerevisiae Mot1-301 galactose growth, ATP luminescence, 24 h; -100 = growth of slx-deleted rescue strain; growth activity, percent, % at 42 µM; 2,300 tested, under 10 active;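 active = Signal drops as the depositor expects, and the fitted half-maximal dose is no more than ten times the top valid tested dose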;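 note: more negative values mean stronger growth rescue toward the control strain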
A number is an active result; n = inactive; x = not tested or not shown; + = active, no number.

SMILES	ASAP1 inh	ARFGAP1 inh	APOBEC3A inh	A3G deaminase	Statin myotox sup	Mot1-301 SUMO	Yeast Mot1 SUMO
COc1ccc(S(=O)(=O)NCC(=O)N(CC(=O)NCc2ccco2)Cc2ccccc2)cc1	n	n	n	n	n	642	n
COC(=O)c1cccc(NC(=O)c2ccc[n+]([O-])c2)c1	n	n	n	n	n	561	n
CN(C)CCOC(c1ccc(Cl)cc1)c1ccccn1 (stereo not given)	n	n	n	n	n	974.2	n
CO[C@H]1CN(C)C(=O)c2ccc(NS(=O)(=O)c3ccccc3)cc2OC[C@@H](C)N(C)C[C@@H]1C	x	x	x	x	n	x	x
CC(C)(C)NC(=O)CC1C(=O)NCCN1Cc1c(F)cccc1Cl (stereo not given)	n	n	n	n	x	836	n
Cc1ccnc(NC(c2ccccc2)c2ccc3cccnc3c2O)c1 (stereo not given)	n	n	x	x	n	x	x
Cn1c(CSc2nc3ccccc3s2)nnc1SCC(=O)NCCN1CCOCC1	x	x	n	n	n	913.3	n
Cc1ccc(/C=C2\SC(N3CCCC3)=NC2=O)cc1	n	n	n	n	x	477	n
COc1cc(C)ccc1NC(=O)Cc1csc(NC(=O)Nc2ccccc2OC)n1	n	n	n	n	n	n	x
Cc1cc(C)c2c(=O)[nH]cnc2n1	n	n	n	n	x	997	n
Cc1nn(CC(=O)Nc2ccccn2)c(C)c1[N+](=O)[O-]	n	n	n	n	n	423.8	n
CO[C@@H](CN(C)S(=O)(=O)c1ccc(Cl)cc1)[C@@H](C)CN(Cc1ccccc1Cl)[C@@H](C)CO	x	x	x	x	n	x	x
Cc1ccc(-n2c(-c3ccc(Cl)cc3)n[nH]c2=S)c(C)c1	n	n	n	n	n	n	x
Cc1cccc(OCC(=O)Nc2cc(C)c(C)cc2O)c1	n	n	n	n	n	n	x
Cc1c(C(=O)NC(=S)Nc2ccccc2N2CCCC2)cccc1[N+](=O)[O-]	n	n	n	n	x	425.5	n
CCn1nc(NC(=O)C(C)C)c2cc3cccc(C)c3nc21	n	n	n	n	n	n	x
O=C1CCc2cc(S(=O)(=O)Nc3ccccc3Cl)ccc2N1	n	n	n	n	n	n	x
CNC[C@H]1Oc2ccc(NC(=O)CCCN(C)C)cc2C(=O)N([C@H](C)CO)C[C@@H]1C	x	x	x	x	n	x	x
O=C(C[C@H]1CC[C@H](NC(=O)Nc2ccc(C(F)(F)F)cc2)[C@H](CO)O1)NCc1cc(F)cc(F)c1	x	x	x	x	n	x	x
CCCNC(=O)C[C@@H]1C[C@H]2c3cc(NC(=O)Cc4ccncc4)ccc3O[C@H]2[C@H](CO)O1	x	x	x	x	n	x	x
CC=Cc1ccc2n(c1=O)C[C@@H]1[C@@H](CO)[C@H](C(=O)NC3CCC3)[C@H]2N1C(=O)c1ccccn1 (mixture of isomers)	x	x	x	x	n	x	x
Cc1ccc(C(=O)NNS(=O)(=O)c2ccccc2[N+](=O)[O-])cc1	n	n	n	n	x	n	x
CCCNC(=O)N1C[C@H]2[C@@H](c3ccccc31)[C@H](CO)N2Cc1cc(F)ccc1F	x	x	x	x	n	x	x
CC(=O)Nc1ccc(S(=O)(=O)Nc2ccc(S(=O)(=O)Nc3ncccn3)cc2)cc1	n	n	n	n	n	+	n
Nc1cc[n+](CC(=O)Nc2ccccc2)cc1	n	n	n	n	x	799	n
CCOC(=O)c1ccc(NC(=S)NCCCN2CCOCC2)cc1	n	n	n	n	x	621.6	n
CCc1nnc(NC(=O)C2CCCO2)s1 (stereo not given)	n	n	n	n	x	n	x
CCC1CCCCN1CCCNC(=O)C1CCC(CNS(=O)(=O)c2c(C)cc(C)cc2C)CC1 (stereo not given)	n	n	n	n	n	509.1	n
